This passage reports Activity results from ChEMBL document CHEMBL1155165, “SB-431542, a transforming growth factor beta inhibitor, impairs Trypanosoma cruzi infection in cardiomyocytes and parasite cycle completion” (2007).

Active and inactive are the calls of the source. The calls are words filed in the database; no cut-off is given here.

Test [1] relates to Trypanosoma cruzi. As to the kind of experiment: Inhibition of Trypanosoma cruzi Y infection-induced TGFbeta signaling in mink C32 cells at 10 uM by luciferase based assay. Format: functional, organism-based. The method, boiled down:
(§1)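 C32 cells are Mv1Lu mink lung cells stably carrying a PAI promoter-luciferase reporter. Cells were plated at 1 × 10^5/well in 5% FCS and switched to 0.1% FCS after 3 h. They were stimulated with TGF-β1 2 ng/ml or live Y strain trypomastigotes, 1 × 10^6 to 4 × 10^6 parasites, with or without 10 μM inhibitor. Luciferase (RLU) was read after 20 h. Mean ± SD of three experiments.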

In test [2] the test system is Trypanosoma cruzi. As to the kind of experiment: Inhibition of invasion of Trypanosoma cruzi Y in mouse embryo cardiomyocytes assessed as pathogen infection at 10 uM for 1 hr measured at 4 hrs postinfection. Format: functional, organism-based. The method in brief:
(§2)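 Mouse embryo cardiomyocytes were pretreated for 1 h with 10 μM inhibitor or left untreated. They were infected with Dm28c or Y strain trypomastigotes at 10:1 parasite:host. Cells were fixed at 4 h postinfection and Giemsa-stained. The percentage of infected cells was counted over 400 cells per slide on two coverslips. Control and treated cells were compared by t test.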

Test [3] deals with Trypanosoma cruzi. As to the kind of experiment: Antitrypanosomal activity against Trypanosoma cruzi Y in mouse cardiomyocytes assessed as number of intracellular parasites per infected cell at 10 uM after 48 hrs postinfection by Giemsa staining. Format: functional. The method, boiled down: (§3)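 Primary mouse embryo cardiomyocytes were seeded at 1 × 10^5 cells/well for 24 h at 37°C in 5% CO2. Cells were pretreated for 1 h with 10 μM inhibitor or vehicle, and treatment was kept throughout. They were infected with Y strain trypomastigotes at 10:1 parasite:host. At 24, 48, 72 and 96 h postinfection cells were Bouin-fixed and Giemsa-stained. Parasites per infected cell were counted over 400 cells on two coverslips. Mean ± SD of three experiments.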

In test [4] the test system is Trypanosoma cruzi. As to the kind of experiment: Antitrypanosomal activity against Trypanosoma cruzi Y in mouse cardiomyocytes assessed as reduction of intracellular amastigotes at 10 uM by Giemsa staining. It is filed as functional, organism-based. The method, boiled down:
as §3

Test [5] relates to Trypanosoma cruzi. As to the kind of experiment: Inhibition of Trypanosoma cruzi Dm28C infection-induced Smad2 phosphorylation in mouse embryo cardiomyocytes at 10 uM by immunoblot. It is filed as functional, organism-based. The method in brief: (§4)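 Mouse embryo cardiomyocytes were pretreated for 1 h with or without 10 μM inhibitor. They were then given 2 ng/ml TGF-β1 or T. cruzi Dm28c for 1 h. Cells were lysed in RIPA buffer, pH 8.0, and 20 μg lysate was run on 12% SDS-PAGE. Blots were probed for phospho-Smad2, with α-tubulin as loading control.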
(In western blotting, separated proteins are transferred to a membrane and probed.)

For test [6], the system named is Trypanosoma cruzi. As to the kind of experiment: Antitrypanosomal activity against Trypanosoma cruzi Y in mouse cardiomyocytes assessed as number of nontrypomastigote release at 10 uM after 96 hrs. It is filed as functional. The method, boiled down: (§5)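 Cardiomyocytes were infected with Y strain trypomastigotes (10:1 parasite:host) and kept with or without 10 μM inhibitor throughout. Parasites released at 96 h postinfection were counted and reported as 10^4. Trypomastigotes were scored separately from nontrypomastigote forms (amastigotes plus epimastigote-like forms).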

In test [7] the test system is Trypanosoma cruzi. As to the kind of experiment: Antitrypanosomal activity against Trypanosoma cruzi Y in mouse cardiomyocytes assessed as number of intracellular parasites per infected cell at 10 uM after 96 hrs postinfection by Giemsa staining. It is filed as functional. The method in brief: as §3
The test system of test [8] is Trypanosoma cruzi. As to the kind of experiment: Antitrypanosomal activity against Trypanosoma cruzi Y in mouse cardiomyocytes assessed as induction of parasite apoptosis at 10 uM after 96 hrs postinfection by TUNEL method. Format: functional. The method in brief: (§6)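 Y strain-infected cardiomyocytes were kept with or without 10 μM inhibitor, grown on coverslips. They were fixed in 4% paraformaldehyde for 20 min at 4°C and permeabilized with 0.1% Triton X-100 in 0.1% sodium citrate for 2 min at 4°C. TUNEL labelling ran 60 min at 37°C, followed by DAPI counterstain. The percentage of TUNEL-positive parasites was scored at 72 and 96 h postinfection by epifluorescence.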

Another test deals with Cardiomyocyte. As to the kind of experiment: Inhibition of TGF-beta-1-induced Smad2 phosphorylation in mouse embryo cardiomyocytes at 10 uM by immunoblot. Format: functional, cell-based. The method, boiled down:
as §4

Test [9] concerns Trypanosoma cruzi. As to the kind of experiment: Antitrypanosomal activity against Trypanosoma cruzi Y in mouse cardiomyocytes assessed as number of trypomastigote release at 10 uM after 96 hrs. It is filed as functional. The method, boiled down:
as §5

Test [10] relates to Trypanosoma cruzi. As to the kind of experiment: Antitrypanosomal activity against Trypanosoma cruzi Y in mouse cardiomyocytes assessed as inhibition of trypomastigote release at 10 uM after 96 hrs. It is filed as functional, organism-based. The method in brief: as §5
Test [11] concerns Trypanosoma cruzi. As to the kind of experiment: Antitrypanosomal activity against Trypanosoma cruzi Y in mouse cardiomyocytes assessed as number of intracellular parasites per infected cell at 10 uM after 24 hrs postinfection by Giemsa staining. It is filed as functional. The method, boiled down:
as §3

For test [12], the system named is Trypanosoma cruzi. As to the kind of experiment: Inhibition of invasion of Trypanosoma cruzi Dm28C in mouse embryo cardiomyocytes assessed as pathogen infection at 10 uM for 1 hr measured at 4 hrs postinfection. It is filed as functional, organism-based. The method in brief: as §2
Test [13] has as its system Trypanosoma cruzi. As to the kind of experiment: Antitrypanosomal activity against Trypanosoma cruzi Y in mouse cardiomyocytes assessed as number of intracellular parasites per infected cell at 10 uM after 72 hrs postinfection by Giemsa staining. It is filed as functional. The method, boiled down: as §3
The test system of a further test is C32. As to the kind of experiment: Inhibition of TGFbeta signaling in mink C32 cells at 10 uM by luciferase based assay. It is filed as functional, cell-based. The settings on record: Neovison vison. The method in brief:
as §1

In test [14] the test system is Trypanosoma cruzi. As to the kind of experiment: Antitrypanosomal activity against Trypanosoma cruzi Y in mouse cardiomyocytes assessed as induction of parasite apoptosis at 10 uM after 72 hrs postinfection by TUNEL method. It is filed as functional. The method, boiled down: as §6

As for `NC(=O)c1ccc(-c2nc(-c3ccccn3)c(-c3ccc4c(c3)OCO4)[nH]2)cc1` [SB-431542], the result in the test with Trypanosoma cruzi [1], in the test on Trypanosoma cruzi [2], with Trypanosoma cruzi [4], in the test with Trypanosoma cruzi [5], in the test on Cardiomyocyte and in the test with Trypanosoma cruzi [10] was Active. Besides, the result with Trypanosoma cruzi [12] and with C32 was Active. Besides, the Activity worked out at 4.4 in the test with Trypanosoma cruzi [3]; 53 with Trypanosoma cruzi [6]; 58 in the test with Trypanosoma cruzi [7]; 26.5% in the test on Trypanosoma cruzi [8]; 19 in the test on Trypanosoma cruzi [9]; 1.4 in the test with Trypanosoma cruzi [11]. Moreover, the Activity with Trypanosoma cruzi [13] is 38; in the test with Trypanosoma cruzi [14], 47.9%.
